24 molecules from PubChem BioAssay can be followed below.

The nature of assay [1]: OD615 S. cerevisiae growth inhibition, permissive medium, pilot counter-assay, permissive growth control for S. cerevisiae lifespan shortening project (AID 705;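 active = growth inhibition above 25% in both replicates, a cutoff set 3 SD above the mean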). The settings on record: OD615, 24 h, at 10 µM, hits give high values. The procedure, abridged:
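System: Engineered DeaD yeast | Buffer or medium: SC raffinose/galactose permissive medium | Doses: 10 µM single dose, 0.25% DMSO | Times: 24 h exposure, 30 °C | Measured by: OD615 turbidity read | Read-out: Yeast growth inhibition indicated by reduced 24 h OD615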

Assay [2] in a line: Restrictive medium S. cerevisiae growth inhibition, OD615, pilot screen of yeast lifespan reduction project, restrictive growth control (AID 706;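 active = growth inhibition above a set limit, 3 SD over mean compound inhibition, in both replicates, cut at about 43% in these data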;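 note: modified DeaD lifespan yeast strain shifted to restrictive glucose medium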). The conditions noted are these: OD615, 48 h, at 10 µM, hits give high values. The essentials: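 Assay system: engineered S. cerevisiae DeaD strain; Buffer or medium: CSMM-D glucose medium; Dosing: 10 µM compound, 0.25% DMSO; Times: cell pre-growth 4 h, compound exposure 48 h, 30 °C; Detection: absorbance (optical density) measured at 615 nm.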

A short description of assay [3]: viability gain of MRP-1-high H69AR cells under doxorubicin, pilot screen, MRP-1 activator project, CellTiter-Glo, duplicate (AID 807).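 Note: compound pretreatment 18-22 h then 72 h combined with doxorubicin; 0% = doxorubicin alone and 100% = vehicle without doxorubicin.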 The conditions noted are these: H69AR viability with doxorubicin, CellTiter-Glo luminescence; at 10 µM; hits give high values. (In ATP-based viability assays light output follows the ATP content of the culture.)
Assay [4] in a line: growth suppression of beta-catenin knockout HCT116, pilot screen, human colon tumor cells (AID 823;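 active = cell viability at or below a set limit in both duplicate runs, the limit being the all-compound median minus 4 SD, cut at about 23% in these data, passing the limit was not always enough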;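 note: 0% = wells killed by 20 µM Hyamine and 100% = untreated DMSO cell wells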). The conditions noted are these: CellTiter-Glo, 60 h, at 10 µM, hits give low values.
A short description of assay [5]: growth suppression of PTEN-deleted HCT116, pilot screen, cell-based, HCT116 clonal line, CellTiter-Glo (AID 824;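 active = viability at or below 27.92% in each of two runs, the all-compound median minus 4 SD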;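 note: 0% = 20 µM Hyamine control and 100% = vehicle cell control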). The settings on record: 60 h, at 10 µM, hits give low values.
Assay [6] in a line: inhibitors of the yeast RAM network, pilot screen, dse1pr::URA3 reporter, 5-FOA selection (AID 869;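 active = inhibition over a set limit, the all-compound mean plus 3 SD, in both replicate runs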;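 note: 0% = DMSO wells with no growth and 100% = 10 µM 1-NA-PP1 with full growth; RAM network block rescues cells from 5-FOA so hits raise OD615 growth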). The conditions noted are these: S. cerevisiae dse1pr::URA3 5-FOA growth, OD615, 2 d; at 10 µM; hits give high values; strain carries analog-sensitive mutant Cbk1 kinase.
Assay [7] is described as follows: RAM signaling pathway blockade in yeast – S. cerevisiae, Pdr1DBD-CYC8 efflux-inhibited sensitized strain, primary screen (AID 1298;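 active = RAM network inhibition above 8.4% in each of two replicates, 3 SD over the compound average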;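 note: 0% = DMSO untreated cells without growth and 100% = 10 µM 1-NA-PP1 full growth; higher means more yeast growth rescued from 5-FOA killing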). The settings on record: S. cerevisiae cbk1-as DSE1-URA3 strain, 5-FOA growth OD615, 2 d; at 50 µM; hits give high values.

Unmarked numbers belong to inactive results. Inconclusive results are not listed. Activity calls are given as the source filed them.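 Rule for the calls, unless noted: active = viability increase at or above a cutoff of the median across tested compounds plus 3 SD (cut at about 8.5% in these data, passing the limit was not always enough); inconclusive = some gains above the cutoff, reason not given; inactive = the rest.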

With `CC1(C)CC(=O)c2sc(NC(=O)C3CC3)nc2C1`, the values for the growth inhibition in assay [1] and in assay [2] were -1.12% and -10.6%, respectively. In addition, the viability increase in assay [3] was 1.37%. Further, the viability in assay [4] is 104%; in assay [5] it was 106%. In addition, the inhibition in assay [6] was 1.47%. For the same molecule, the RAM network inhibition in assay [7] is 1.56%.

For the molecule `Cc1ccc(OCC(O)CN2CCN(CC(O)COc3ccc(C)cc3Cl)CC2)c(Cl)c1` (stereo not drawn), the growth inhibition in assay [1] was -5.18%; in assay [2], -17.4%. Further, the viability increase in assay [3] is -4.02%. Further, the figures for the viability in assay [4] and in assay [5] were 77.7% and 81.8%, respectively. For the same molecule, in assay [6], the inhibition was 2.03%. For the same molecule, the RAM network inhibition in assay [7] was 2.76%.

Regarding `CCOC(=O)C1CCCN(C(=O)Cn2sc3nc(C)cc(C)c3c2=O)C1` (stereo not drawn), the growth inhibition in assay [1] is 18.4%; in assay [2], 29.4%. Also, the viability increase in assay [3] was -8.04%. Moreover, the results for the viability in assay [4] and in assay [5] were 3.38% (active) and 12.6% (active), respectively. Besides, the inhibition in assay [6] was 1.51%. The RAM network inhibition in assay [7] was 2.71%.

`CC1CCN(CC(O)COc2cccc(F)c2)CC1` (stereo not drawn): the figures for the growth inhibition in assay [1] and in assay [2] were -14.2% and -6.4%, respectively. In assay [3], the viability increase was -0.94%. The viability in assay [4] was 96.7%; in assay [5], 92.2%. In addition, the inhibition in assay [6] is -0.65%. Also, in assay [7], the RAM network inhibition is 0.62%.

As to `CCOc1ccc(-n2c(SCC(=O)Nc3ccc4c(c3)OCO4)nc3c(c2=O)SCC3)cc1`, the growth inhibition in assay [1] was 3.25%; in assay [2] it was -5.91%. In addition, the viability increase in assay [3] was -1.65%. The viability in assay [4] is 92.5%; in assay [5], 86.5%. For the same molecule, the inhibition in assay [6] is 1.83%. Besides, in assay [7], the RAM network inhibition was 4.16%.

Consider `CCOC(=O)CSC1=C(C#N)C(c2ccccc2Cl)C(C(=O)OC)C(=O)N1` (stereo not drawn), for which the values for the growth inhibition in assay [1] and in assay [2] were -8.45% and -0.68%, respectively. In assay [3], the viability increase is -0.9%. The viability in assay [4] was 90.3%; in assay [5] it was 91.8%. Further, the inhibition in assay [6] was 0.14%. In addition, in assay [7], the RAM network inhibition was 2.05%.

`COc1ccc(S(=O)(=O)Cc2ccc(C(=O)N3CCN(c4cc(Cl)ccc4C)CC3)o2)cc1`: the growth inhibition is -4.16% in assay [1] and -10.7% in assay [2]. The viability increase in assay [3] is -2.31%. Also, the viability is 76.8% in assay [4] and 67% in assay [5]. In addition, the inhibition in assay [6] is 2.08%. Besides, the RAM network inhibition in assay [7] is 3.33%.

Take `Cc1cc2cc(CNC(=O)c3ccc(Br)o3)ccc2n1C`: the growth inhibition is -9.25% in assay [1] and -10.3% in assay [2]. Moreover, the viability increase in assay [3] is -2.79%. Further, the figures for the viability in assay [4] and in assay [5] were 94.2% and 92.1%, respectively. Also, the inhibition in assay [6] was 1.93%. Moreover, the RAM network inhibition in assay [7] is 9.25%.

As for `O=C1CC(c2nc3ccccc3[nH]2)CN1c1ccccc1F` (stereo not drawn), the growth inhibition in assay [1] was 3.64%; in assay [2], -1.12%. In addition, in assay [3], the viability increase is -0.52%. Moreover, the viability in assay [4] was 98.3%; in assay [5], 92.5%. Besides, in assay [6], the inhibition is 0.355%. Besides, the RAM network inhibition in assay [7] is 1.89%.

Consider `Cc1nc2ccccc2c2oc(C(=O)NCCCN3CCC(C)CC3)cc12`, for which the growth inhibition in assay [1] is 2.51%; in assay [2], 17.8%. The viability increase in assay [3] is -5.7%. The viability in assay [4] is 63.6%; in assay [5] it was 64.7%. Besides, the inhibition in assay [6] was 1.96%. In addition, the RAM network inhibition in assay [7] was 6.26%.

Regarding `CCc1ccccc1S(=O)(=O)Cc1ccc(C(=O)NCc2ccc3c(c2)OCO3)o1`, the growth inhibition is -12% in assay [1] and -13.8% in assay [2]. For the same molecule, the viability increase in assay [3] is -2.5%. Also, the results for the viability in assay [4] and in assay [5] were 95.7% and 91.1%, respectively. The inhibition in assay [6] was 1.87%. In addition, the RAM network inhibition in assay [7] is 7.83%.

On to `CC1CC(C)CN(C(=O)CSc2nnc(-c3ccc(Cl)s3)o2)C1` (stereo not drawn), for which the growth inhibition in assay [1] was -4.71%; in assay [2] it was -6.08%. Further, in assay [3], the viability increase is 2.04%. Moreover, the values for the viability in assay [4] and in assay [5] were 96.5% and 92.4%, respectively. Also, the inhibition in assay [6] is 0.75%. Besides, in assay [7], the RAM network inhibition is 2.52%.

In the case of `Cc1ccc(S(=O)(=O)CC(C)N2CCOCC2)c(S(=O)(=O)CC(C)N2CCOCC2)c1` (stereo not drawn), the growth inhibition in assay [1] was -6.09%; in assay [2], -0.82%. Further, in assay [3], the viability increase was 1.48%. Also, the viability in assay [4] was 97%; in assay [5], 94.4%. Also, the inhibition in assay [6] is 0.7%. For the same molecule, in assay [7], the RAM network inhibition is 1.89%.

For `CCN(CC)CCNC(=O)c1cc2c(=O)n(C)c3ccccc3c2n1C`, the growth inhibition in assay [1] is -4.52%; in assay [2], -6.67%. For the same molecule, the viability increase in assay [3] is -4.8%. Also, the values for the viability in assay [4] and in assay [5] were 49.8% and 51.4%, respectively. The inhibition in assay [6] was 1.88%. For the same molecule, in assay [7], the RAM network inhibition is 0.31%.

As to `CC(=O)Nc1cccc(N2C(=O)CC(Cc3ccccc3)C2=O)c1` (stereo not drawn), the growth inhibition in assay [1] was -6.24%; in assay [2] it was -3.32%. Besides, in assay [3], the viability increase was -1.68%. The viability was 91.5% in assay [4] and 89% in assay [5]. In assay [6], the inhibition is 0.52%. The RAM network inhibition in assay [7] was 7.45%.

For the molecule `COc1ccc(C2N(c3ccc(Cl)cc3)C(=O)C3CCCN32)cc1` (stereo not drawn), the growth inhibition was 1.46% in assay [1] and 0.035% in assay [2]. The viability increase in assay [3] was 0.55%. Further, the viability was 101% in assay [4] and 99.9% in assay [5]. For the same molecule, the inhibition in assay [6] was 0.915%. For the same molecule, the RAM network inhibition in assay [7] is 0.88%.

Consider `O=C(O)[C@@H](c1ccccc1)N1Cc2ccccc2C1=O`, for which the growth inhibition was 2.66% in assay [1] and -13.5% in assay [2]. The viability increase in assay [3] was -0.32%. For the same molecule, the viability in assay [4] was 104%; in assay [5], 96.7%. The inhibition in assay [6] is 1.13%. The RAM network inhibition in assay [7] is 1.56%.

On to `CC(=O)N1CCC(C(=O)Nc2ccccc2)(N(Cc2ccccc2)C(=O)c2cccnc2)CC1`, for which the growth inhibition in assay [1] is -2.38%; in assay [2] it was 4.33%. Besides, the viability increase in assay [3] is -0.15%. The results for the viability in assay [4] and in assay [5] were 95.7% and 86.7%, respectively. For the same molecule, the inhibition in assay [6] is 1.47%. In addition, in assay [7], the RAM network inhibition is -1.39%.

On to `COCCN1C=C(C(=O)OC)C(c2cc(Br)c(OC)c(OC)c2)C(C(=O)OC)=C1`, for which the growth inhibition in assay [1] was 1.89%; in assay [2], -0.035%. Further, the viability increase in assay [3] was -2.7%. Also, the viability in assay [4] was 80.8%; in assay [5] it was 71.9%. The inhibition in assay [6] is 2.16%. Besides, the RAM network inhibition in assay [7] is 8.73%.

Regarding `CC(C)N1C(=O)CCC1C(=O)NCCc1ccc(Cl)cc1` (stereo not drawn), the results for the growth inhibition in assay [1] and in assay [2] were -1.75% and 3.14%, respectively. Further, the viability increase in assay [3] was 0.32%. Further, the viability in assay [4] is 100%; in assay [5] it was 97.3%. For the same molecule, the inhibition in assay [6] is 0.29%. The RAM network inhibition in assay [7] was -0.47%.

As to `CCCCCn1c(NCc2ccco2)nc2ccccc21`, the values for the growth inhibition in assay [1] and in assay [2] were 0.22% and 1.09%, respectively. Also, in assay [3], the viability increase is -5.56%. Further, the viability in assay [4] was 84.9%; in assay [5] it was 72.9%. Moreover, the inhibition in assay [6] was 1.6%. Besides, the RAM network inhibition in assay [7] was 1.9%.

Regarding `O=C(NCCc1cn2ccsc2n1)c1cccs1`, the growth inhibition was -14.1% in assay [1] and -12.4% in assay [2]. Further, in assay [3], the viability increase was -1.75%. The viability in assay [4] is 105%; in assay [5], 102%. Moreover, the inhibition in assay [6] is 1.29%. Besides, the RAM network inhibition in assay [7] was 3.51%.

Consider `Cn1c(Cn2c(=O)sc3ccccc32)nnc1SCC(=O)NC1CCCCC1`, for which the growth inhibition in assay [1] was -17%; in assay [2], -24.8%. Moreover, the viability increase in assay [3] was -0.4%. Further, the viability is 97.6% in assay [4] and 98% in assay [5]. Moreover, the inhibition in assay [6] was 0.415%. Besides, in assay [7], the RAM network inhibition was 1.06%.

In the case of `COc1ccc(NC(=O)N2CCC(c3ccccc3)C2)c(OC)c1` (stereo not drawn), the values for the growth inhibition in assay [1] and in assay [2] were -3.06% and 9.96%, respectively. In addition, in assay [3], the viability increase is 1.59%. Besides, the viability in assay [4] is 90.9%; in assay [5], 90.2%. In addition, the inhibition in assay [6] was 0.67%. Besides, the RAM network inhibition in assay [7] is -1.49%.

As a reminder, the viability is a read-out of living cells in per cent, often relative to untreated cells. For orientation: inhibition means the change of the read-out against control, counted positive when it falls.
